Results as given in the EternaBench riboswitch data.

Test system: MS2 coat protein
Test: apparent Kd, MS2 coat protein; higher = weaker binding; RNA-MaP array
How it was run: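 With or without input ligand, designed RNAs transcribed on an Illumina sequencing chip from sequenced DNA templates were incubated at room temperature with fluorescently labeled MS2 coat protein at 1.5 nM to 3 μM. The buffer was Tris-HCl pH 7.5 with KCl, MgCl2, BSA, DTT, tRNA and Tween20, and incubation ran 0.8–1.5 h at the lowest and 10–20 min at the highest concentrations. Apparent Kd is reported as the median of fits to binding curves from individual clusters. Designs measured on fewer than 10 clusters are not included.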

[1] = designed as: OFF switch for flavin mononucleotide, no ligand
[2] = ligand present: flavin mononucleotide, designed as: OFF switch for flavin mononucleotide
[3] = designed as: ON switch for flavin mononucleotide, no ligand
[4] = ligand present: flavin mononucleotide, designed as: ON switch for flavin mononucleotide
[5] = designed as: OFF switch for theophylline, no ligand
[6] = ligand present: theophylline, designed as: OFF switch for theophylline
[7] = designed as: ON switch for theophylline, no ligand
[8] = ligand present: theophylline, designed as: ON switch for theophylline

## CGUUAGCAGUAGAAGGUAGCCGGCAGGUCAGGGCGACCACAUGAGGAUCACCCAUGUCUAUGUUCUAAGGAUAUACUGACCCAA
[1]
  apparent Kd: 5.2 nM
[2]
  apparent Kd: 5.59 nM

## CGUUCAGUCCAGCGGUUACAUGAGGAUCACCCAUGUUUAGAGAGAAGGGUUGGCACCAGGAUGUAACAGGAUAUCUCGCUUACG
[3]
  apparent Kd: 171 nM
[4]
  apparent Kd: 71.5 nM

## CUAAGAUAAGAAGGAUAUAAAACAUGAGGAUCACCCAUGUAAAAGUACAUCACACUACAAAUGGAUUAGAAGGUCUUAAUAACC
[1]
  apparent Kd: 10.2 nM
[2]
  apparent Kd: 8.47 nM

## CUCAGGCUGCGAGGAUAUCCGUCGAAUCAAACAGGAGAAGGCGCAUACAUGAGGAUCACCCAUGUGCUGACUUGUCCGUGAAUC
[1]
  apparent Kd: 5.46 nM
[2]
  apparent Kd: 6.37 nM

## CUCUCGCAAGGAUAUACACAGUGGAAUAUCAUAAGGUGAACACAUGAGGAUCACCCAUGUAGAAGGUGCAUAAG
[2]
  apparent Kd: 38.5 nM

## CUGAAAGUAGAGGAUAUGUGAAUAGCAGCGAUGACAGAAGGCUACACAUGAGGAUCACCCAUGUAAUCCCGUGC
[1]
  apparent Kd: 20.4 nM
[2]
  apparent Kd: 28.1 nM

## CUGGAUCCGGGAGGAUAUAGACGUUCAGCCUCGUUGCUAACAAGACAUGAGGAUCACCCAUGUAUCUAGAAGGCCCGCCUGGGA
[3]
  apparent Kd: 19.8 nM
[4]
  apparent Kd: 13.8 nM

## CUGUUUGUUUGGGUCUGUCAAAAGAACGAUACCAGCCGCAUUAUGGGCCCUUGGCAGCGUAGGACAUGAGGAUCACCCAUGUACG
[5]
  apparent Kd: 18.7 nM
[6]
  apparent Kd: 35.2 nM

## CUUAUGAUCGAGGAUAUCACAAAUGGGCAGCGUUGAGAAGGCGACACAUGAGGAUCACCCAUGUAAUCAACAGU
[1]
  apparent Kd: 18.4 nM
[2]
  apparent Kd: 15.9 nM

## GAACAUGAGGAUCACCCAUGUAGACGCAGGCUAAUAGAAUCGAGAAGGGCUAUAUGGGAACGCCAGCAGGAUAUCGGAGGUCAA
[3]
  apparent Kd: 84 nM
[4]
  apparent Kd: 49.1 nM

## GACAGGACGACAUGAGGAUCACCCAUGUGUUAGCGUGGAUAGCAGGAUAUAUUAUUUAGACUCGGAUAGAAGGGCUCGGACCUA
[1]
  apparent Kd: 18.3 nM
[2]
  apparent Kd: 14.5 nM

## GACAUGAGGAUCACCCAUGUGAAGCAUGGUGGGCGCUCGUCCUAGGAUAUCUGCAAGUAGCUAGGAGAGAAGGAGGUAGCCAAA
[1]
  apparent Kd: 76.3 nM
[2]
  apparent Kd: 57.6 nM

## GACGAGUGCGAGUCACAUGAGGAUCACCCAUGUAACCAUGGGCAGGAUAUCUACCAGUUACUUUCAGAGAAGGGCCAACGAACU
[3]
  apparent Kd: 419 nM
[4]
  apparent Kd: 108 nM

## GAGAGAUAAGGAUAUCCACAACGGGACAUGAGGAUCACCCAUGUACCCUCAUUCCUCGCAGGAGAAGGUAUCAUGU
[1]
  apparent Kd: 22.4 nM
[2]
  apparent Kd: 44.3 nM

## GAGGUAACGUAGAAGGCGAGGGCAAUACCUGUUCGAGGAUAUACUAUUAGACAUGAGGAUCACCCAUGUGGAGAUUGAUCGUCA
[1]
  apparent Kd: 241 nM
[2]
  apparent Kd: 339 nM

## GAUCCACAUGAGGAUCACCCAUGUGAGGAUACCAGUACCAGAUCCUACCCUUGGCAGCCUAACCUUCAUUCAACACGAAUAAGAA
[7]
  apparent Kd: 12.4 nM
[8]
  apparent Kd: 14.3 nM

## GAUGUCAAACAGAAGGAAGACUUGUACAAGGACUUAGGAUAUGUACAUGAGGAUCACCCAUGUGACUAAUGCGGGCCAUAUGAC
[1]
  apparent Kd: 15.1 nM
[2]
  apparent Kd: 16.9 nM

## GCAAAGAAAGCAGUGUAAACAUGAGGAUCACCCAUGUGAUGGAGAAGGUAUAGGCUGGUCGUAUAUAAGGAUAUCCUAAGCAAA
[3]
  apparent Kd: 18.6 nM
[4]
  apparent Kd: 17.6 nM

## GCAAAUGCUGAGAAGGUGAUGAAUAACUCCUCGAUGUAACUUGACAUGAGGAUCACCCAUGUCAUCAAGGAUAUCAAAGUGAAC
[1]
  apparent Kd: 9.54 nM
[2]
  apparent Kd: 16.2 nM

## GCAACAUGUUCAGGAUAUACGCUACAAACUCGUGUAGAAGGGAAGGAUACAAUUACAUGAGGAUCACCCAUGUGUUAUCCGAUU
[3]
  apparent Kd: 23.7 nM
[4]
  apparent Kd: 20.8 nM

## GCACCUAGGUCAGGAUAUCAAAAUGUCAUACAUGAGGAUCACCCAUGUGUCGUUAAGUAACACUGUGAGAAGGGACAACUUGAA
[1]
  apparent Kd: 10.3 nM
[2]
  apparent Kd: 8.82 nM

## GCACGGCUAGAGAAGGGAAGGUGGAAGAGAUGUGAGGGACAUGAGGAUCACCCAUGUCUUACGAUUCAGGAUAUCUGAGAGGCU
[1]
  apparent Kd: 10.2 nM
[2]
  apparent Kd: 10.3 nM

## GCGACAUGAGGAUCACCCAUGUGCCUCGUGUUAUUCUCUUUAAGAAGGAACGGGUAGCUCUAUUGUUAGGAUAUUAAUGGAAUU
[1]
  apparent Kd: 689 nM
[2]
  apparent Kd: 724 nM

## GCGACUCUCGUGAAGCGACAUGAGGAUCACCCAUGUAACACUAGAAGGAGGCACGAUACGAUGUCCUAGGAUAUAGACACGGCU
[1]
  apparent Kd: 27.8 nM
[2]
  apparent Kd: 26.4 nM

## GCUACACAUGAGGAUCACCCAUGUCAGGUCACUGAAGGAUAUAUUACUUAAUCCUGGGUCAUAGAAGGUCAAUUGC
[3]
  apparent Kd: 31.4 nM
[4]
  apparent Kd: 21.9 nM

## GCUGCUCAUCAAAACUGGACAUGAGGAUCACCCAUGUCUUUGCAGGAUAUUGAUCGUCAGUACAUCAAGAAGGGCACGCGGCAA
[3]
  apparent Kd: 12.9 nM
[4]
  apparent Kd: 9.89 nM

## GCUUGCUCAGAGGAUAUAGUUUCAACCACUCUACUAGAAGGCUGUACAUGAGGAUCACCCAUGUCCUUAAUCUC
[1]
  apparent Kd: 22.6 nM
[2]
  apparent Kd: 23.7 nM

## GGAAAGUCUGAGAAGGGAUGAAGACAUGAGGAUCACCCAUGUGAAGGCCACUGGCUCCACAAGUAUCAGGAUAUCAGCAUAGCG
[3]
  apparent Kd: 36.3 nM
[4]
  apparent Kd: 20.6 nM

## GGAAGGACAGUUGAUACCAGUUUCAAAGGCGGUAAUCACUACAUGAGGAUCACCCAUGUCAACCCUUGGCAGCAAUAGACCGUGG
[5]
  apparent Kd: 18.8 nM
[6]
  apparent Kd: 24 nM

## GGAAUGUGAGGAUAUAGGUGACCAAUACAAAACACAAAGAUCUAGAAGGCACAUGAGGAUCACCCAUGUAUACG
[1]
  apparent Kd: 19.9 nM
[2]
  apparent Kd: 17.9 nM

## GGACACGAAGGAUAUACCCAAUGCCUGAGAAAACUCAUGGGACAUGAGGAUCACCCAUGUAGAAGGUCGUUAAA
[1]
  apparent Kd: 558 nM
[2]
  apparent Kd: 416 nM

## GGACAUGAGGAUCACCCAUGUGGGAUCCACUACGGUCACGCUAGAAGGGAUGUGGGUGGCCGAUAUCAGGAUAUAGCAGUUUAG
[1]
  apparent Kd: 381 nM
[2]
  apparent Kd: 189 nM

## GGACGGUGGUGAGGAUAUUGUCACAUGAGGAUCACCCAUGUCGUCUGGGAGCGGACUCCUCGGUCCAAGAAGGCACGACCAGCC
[1]
  apparent Kd: 246 nM
[2]
  apparent Kd: 431 nM

## GGAUUUGAUCCAGGAUAUUAACAAUCCUCAGAUCAAAAUACAUGAGGAUCACCCAUGUACUCAAAUAAGAAGGGGAUGGCGGCC
[1]
  apparent Kd: 25.7 nM
[2]
  apparent Kd: 20.5 nM

## GGCGUCCAAUUGCAGGAUAUCGGCCGAACAACAUGAGGAUCACCCAUGUCUUGCCACAAUCAUGCCGAGAAGGGCAGAAGAACGUG
[3]
  apparent Kd: 21 nM
[4]
  apparent Kd: 10.1 nM

## GGGAGAAAUGGAGGAUAUAUUAAAGCACAGCUGACAUGAGGAUCACCCAUGUGAAUUAAAGAUGCAUAGAAGGCCAAACUACAA
[3]
  apparent Kd: 17.3 nM
[4]
  apparent Kd: 11.8 nM

## GGGCAACAUGAGGAUCACCCAUGUCGUCAUGGGUUCAAUCGGAGAAGGAACGGAGUGAUAUCCAGUUAGGAUAUCCGCUACACU
[1]
  apparent Kd: 44.6 nM
[2]
  apparent Kd: 44 nM

## GGGCCCUUCUCAUAGGAUAUACUUUAUACCACAUGAGGAUCACCCAUGUAAACAUAAUUAAGAAAGUAGAAGGAUGACGAAAAUCG
[3]
  apparent Kd: 10.4 nM
[4]
  apparent Kd: 8.98 nM

## GGUACUCUGUACUAACAUGAGGAUCACCCAUGUAGGCAAACUCAGGAUAUAUUGAACACACCUAGAUAGAAGGGAGUUCGUGAU
[3]
  apparent Kd: 11.2 nM
[4]
  apparent Kd: 9.66 nM

## GGUUUACAUGAGGAUCACCCAUGUCCUGACAUGAGUUAGAAACAGGAUAUGGCGCAAGAAAAUGUCCAGAAGGGUUCAUAGCAA
[3]
  apparent Kd: 238 nM
[4]
  apparent Kd: 70.2 nM

## GUACCACUCAAGAAGGACCUAGUUCACUAACCUGUGACAUGAGGAUCACCCAUGUGGCUAUUGCGGUAGGAUAUUGAAGACCGG
[3]
  apparent Kd: 157 nM
[4]
  apparent Kd: 69.1 nM

## GUCAUGUUAGGAUAUACACGUACCCGCCGACAGCCAGCAAUGUAGAAGGAACAUGAGGAUCACCCAUGUCGUGG
[1]
  apparent Kd: 15.2 nM
[2]
  apparent Kd: 31.5 nM

## GUCGGCUCAGUGUAGGAUAUGUCAAAGGUCACAUGAGGAUCACCCAUGUCUCGACGCAAAUUAGGACAGAAGGACAGCCAAAGCAU
[3]
  apparent Kd: 7.57 nM
[4]
  apparent Kd: 4.97 nM

## GUCGUCACAGGAUAUACAUGAGGAUCACCCAUGUUCCCGUGUAAAUGGGUUGUGUUAGGUAGAAGGGUGCACGC
[1]
  apparent Kd: 17.4 nM
[2]
  apparent Kd: 27.8 nM

## GUGCAAAACCAGAAGGGACAUUAAAGGGUAAAGUCAGGAUAUGGCACAUGAGGAUCACCCAUGUAGACUAGACGCGUUAUUUUC
[3]
  apparent Kd: 9.99 nM
[4]
  apparent Kd: 9.11 nM

## GUUCGGCGAGGAUAUCUGCUACAGUACAUGAGGAUCACCCAUGUGGGUUAUGUCCGGUCCAGAGAAGGCGCUGCCA
[1]
  apparent Kd: 33.4 nM
[2]
  apparent Kd: 47.9 nM

## GUUGACGAGUCAGGAUAUGAUUAGUGGGAGAAACAGCAACUCACAUGAGGAUCACCCAUGUAUGUUCAGAAGGGACGCCGAUCA
[1]
  apparent Kd: 63.9 nM
[2]
  apparent Kd: 183 nM

## GUUGGACAUGAGGAUCACCCAUGUGAAUUGUUUUCCACGUACUAGGAUAUCGCGGGACAAACCAUCGAGAAGGAGUCGACCUAA
[1]
  apparent Kd: 14.4 nM
[2]
  apparent Kd: 12.2 nM

## UAAAUACAUGAGGAUCACCCAUGUUUGGAUACCAGAUAUGACAUUAUCCCUUGGCAGCCAUUCGUUCCAAAUGCUAUUGUGAAGG
[7]
  apparent Kd: 22.5 nM
[8]
  apparent Kd: 31 nM

## UAACCCGUGUAGAAGGCAAGCUCCGCGCUGGUCGUCAUCACAUGAGGAUCACCCAUGUGGAAGAUUGAGGAUAUACGCGCGAUG
[1]
  apparent Kd: 5.45 nM
[2]
  apparent Kd: 7.53 nM

## UAACUCAAGUAACAGGAUAUGAGUGCGGAUACAUGAGGAUCACCCAUGUUGACGAUAACCGGACAACAGAAGGGUACCUAACUUGG
[3]
  apparent Kd: 33.5 nM
[4]
  apparent Kd: 22.2 nM

## UACGAGUAAGGAUAUACACUGACCCAAAGAGUACAGAAAAUGUAGAAGGUACAUGAGGAUCACCCAUGUAGGUG
[1]
  apparent Kd: 85.2 nM
[2]
  apparent Kd: 94.3 nM

## UAGAAUACAGGAUAUACAGCGAGAAAUCAUAUAAUAUACACACAUGAGGAUCACCCAUGUAGAAGGGAAUAAGG
[1]
  apparent Kd: 24.9 nM
[2]
  apparent Kd: 24 nM

## UAGAGCCAGUCGGCCGCCACUCUCCAUAUGUGAGCCUUUAAGUUCUACAUGAGGAUCACCCAUGUGAGGACCGGGACCGAAUCUA
Designed as: OFF switch for tryptophan, no ligand
  apparent Kd: 60.3 nM
Ligand present: tryptophan, designed as: OFF switch for tryptophan
  apparent Kd: 80.7 nM
